UBC9 SUMO inh = SUMOylation inhibition. P63279. HTRF SUMOylation assay, SAE1/SAE2 + UBC9, in vitro. inhibition, % at 35 µM. 0.36% of 290,000 active; in the data active means inhibition above about 50%, passing the limit was not always enough
Target sequence (P63279 whole entry, looked up): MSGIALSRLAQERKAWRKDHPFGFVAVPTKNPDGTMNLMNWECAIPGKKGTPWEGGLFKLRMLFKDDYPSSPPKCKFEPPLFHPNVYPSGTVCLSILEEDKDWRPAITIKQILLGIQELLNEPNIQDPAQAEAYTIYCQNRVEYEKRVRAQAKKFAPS
Diaph inh CS = inhibits diaphorase or chemically oxidizes, flagging diaphorase assay artifacts; diaphorase resazurin-to-resorufin fluorescence, NADH, 16 min; bacterial (C. kluyveri) enzyme, not human; inhibition, % at 20 µM; 0.69% of 190,000 active;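 active means primary screen inhibition at 20 µM above a set limit, cut at about 50% in these data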;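 further: plate controls were DMSO with full reaction for no effect and wells lacking NADH for full effect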
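Test system: bacterial diaphorase enzyme (C. kluyveri); Quantity: 0.14 U/mL diaphorase, enzyme working solution; Times: reaction incubation of 16 min at room temperature; Measured by: fluorescence of resorufin formed from resazurin, Ex 544/Em 590 nm; Benchmarks: positive control minus NADH, DMSO neutral control.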
HKDC1 inh = blocks human hexokinase HKDC1 activity; Q2TB90; recombinant HKDC1, G6PDH/diaphorase resazurin coupled fluorescence; inhibition, % at 20 µM; 0.16% of 340,000 active;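 active means inhibition above about 35% when tested at 20 µM, limit read from the data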;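 further: plate controls were DMSO wells with enzyme for no effect and DMSO wells lacking enzyme for full effect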
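Assay system: in-house recombinant HK5 (HKDC1) enzyme. Input: HKDC1 at 5 µg/mL. Medium: Tris pH 8.0 buffer with MgCl2, Tween-20, BSA, BME. Dosing: single 20 µM dose. Schedule: 90 min reaction incubation at room temperature, dark. Signal: resazurin-to-resorufin fluorescence via G6PDH and diaphorase coupling, 525/613 nm. Controls: DMSO-enzyme wells negative, buffer-substituted wells positive.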
p97 inhibitor = blocks human p97 ATPase activity; 0.42% of 220,000 active; inhibition, % at 8 µM; recombinant p97 ATPase, Kinase-Glo ATP luminescence, 3 h; in the data active means inhibition above about 15%;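 further: 0% = DMSO vehicle and 100% = wells lacking enzyme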
G6PDH CS = inhibits Leuconostoc G6PDH, flagging false hits in G6PDH-based assays | Purified L. mesenteroides G6PDH, diaphorase/resazurin coupled fluorescence, 45 min | 0.12% of 200,000 active | inhibition, % at 5 µM; in the data active means inhibition above about 50%
p97 inh conf = confirmation of human p97 ATPase inhibitors; AID 1517; inhibition, % at 8 µM; recombinant p97 ATPase, Kinase-Glo ATP luminescence; 44% of 760 active; shares compounds with p97 inhibitor;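 active means percent inhibition of p97 ATPase above a set limit, the primary screen's mean plus 3 SD, cut at about 15% in these data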;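 further: 0% = DMSO wells and 100% = wells lacking p97 protein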
Active calls of the source: *; . = no result shown. Most compounds without a hit are left out; they make up all but 0.95% or so of the library.

SMILES	UBC9 SUMO inh	Diaph inh CS	HKDC1 inh	p97 inhibitor	G6PDH CS	p97 inh conf
O=C(CCCN1C(=O)/C(=C\c2cccs2)SC1=S)Nc1cccc(C(=O)O)c1	16	13	23	-3	1	.
COc1cc(/C=C/c2ccc3c(Br)cc(Br)c(O)c3n2)ccc1O	-34	.	9	18*	.	15*
CCOC(=O)c1cc([N+](=O)[O-])c([N+](=O)[O-])cc1NC(C)=O	-9	1	30	16*	6	35*
CCCCC(=O)NC(=S)Nc1cc(C(=O)O)ccc1OC	-3	14	-11	18*	8	10
Brc1cccc(C2Nc3cccc4cccc(c34)N2)c1	11	.	3	.	.	.
COc1ccc(S(=O)(=O)Nc2cccc3ccc(O)cc23)cc1	.	.	-1	.	.	.
O=C(CSc1ccsc1[N+](=O)[O-])N1CCN(c2ccccn2)CC1	17	24	-6	18*	0	8
COc1ccc(CCNC(=O)COC(=O)CSc2ccc([N+](=O)[O-])cc2)cc1OC	.	.	-2	.	.	.
CC(C)N(CC(N)=O)C(=O)Cc1coc2cc3c(cc12)CCC3	6	14	-5	26*	7	9
O=[n+]1c2c(n([O-])c3ccccc31)CCCC2	8	10	3	15*	21	4
COc1ccc(/C=N/Nc2nnc(-c3ccccc3)c(=O)[nH]2)cc1	19	13	-6	17*	-8	38*
CN1CCc2c(C#N)c(N3CCCCC3)nc(NCc3ccccc3)c2C1	14	17	12	-2	23	.
C(=N\Nc1nc(N2CCOCC2)nc(N2CCOCC2)n1)/c1ccco1	11	.	.	18*	4	9
Cc1nn(-c2cccc(Cl)c2)c2c1C(c1ccncc1)C(C#N)=C(N)O2 (centres undefined)	-31	8	-4	7	-14	.
Cc1cc(C)c2nc(SCC(=O)NNC(=O)c3ccco3)c(C)cc2c1	-10	6	-6	15*	8	16*
NC(=O)c1nsc(C(=O)N(c2ccc(F)cc2)C(C(=O)NCC2CCCO2)c2c[nH]c3ccccc23)c1N (centres undefined)	-10	.	5	.	.	.
CC1CN(Cc2cc(=O)oc3cc(O)c(Cl)cc23)CC(C)O1 (centres undefined)	32	.	-4	.	.	.
COc1ccccc1C(=O)Oc1cc(N)n(S(=O)(=O)c2ccc(C)cc2)n1	-26	12	9	29*	3	39*
O=C(Nc1ccc(Cl)cc1)C1CCCN(C2=NS(=O)(=O)c3ccccc32)C1 (centres undefined)	.	.	-2	.	.	.
C[N+](C)(CC#N)C/C=C\c1ccccc1	15	6	-6	17*	7	4
O=C(NC1(O)C(=O)c2ccccc2C1=O)c1c(Cl)cccc1Cl	95*	.	-11	20*	.	41*
CCc1nnc(NC(=O)C2CCCCC2)s1	9	6	-7	-3	-8	.
Oc1ccccc1-c1nnc(SCCN2CCOCC2)n1Cc1ccccc1	-8	1	-21	15*	2	5
Cc1cc(=O)oc2c(CN(C)Cc3ccccc3)c(O)ccc12	37	10	-4	2	0	.
COc1ccc(CCn2c(N)c(C(=O)NCc3ccco3)c3nc4ccccc4nc32)cc1	100*	25	26	16*	4	3
SMILES	UBC9 SUMO inh	Diaph inh CS	HKDC1 inh	p97 inhibitor	G6PDH CS	p97 inh conf
COC(=O)CCC(=O)Nc1ccc(S(=O)(=O)Nc2nc(C)cc(C)n2)cc1	2	.	-1	.	.	.
O=[N+]([O-])/C(C(Cl)=C(Cl)Cl)=C1\Nc2ccccc2O1	22	.	4	4	.	.
CSc1nc(-c2ccco2)nn1S(=O)(=O)c1ccccc1	24	22	.	-3	10	.
COc1ccc(CCNC(=O)C(=O)NCCC2CCCCN2S(=O)(=O)c2ccccc2)cc1 (centres undefined)	.	.	3	.	.	.
COc1ccccc1S(=O)(=O)Nc1ccc2cn[nH]c2c1	9	9	-7	3	5	.
CCOC(=O)C(C)Oc1cccc2c(=O)n(CC(=O)Nc3ccc4c(c3)OCCO4)ccc12 (centres undefined)	10	9	-2	35*	2	8
CCOC(=O)c1c(CC(C)C)csc1NC(=O)c1ccccc1C(=O)O	20	.	-2	18*	.	22*
Cc1ccc(N/C(C(Cl)=C(Cl)Cl)=C(/Cl)[N+](=O)[O-])c(C)c1	12	20	11	19*	2	21*
Cc1ccc(S(N)(=O)=O)cc1NC(=O)c1ccc2c3c(cccc13)CC2	10	.	-4	.	.	.
